As usually defined, the T/C is the ratio of treated to control. As a reminder, the IC50 is the concentration at which inhibition is half-maximal. A low value points to greater potency in that assay.

Assay [1] has as its system Mus musculus. The experiment in a line: Percent median survival time of mice injected with P388 leukemia, at a intravenous compound dose of 80 mg/kg.
The next assay concerns L1210. Briefly: Inhibition of murine L1210 leukemia cell proliferation measured by the MTT assay. It counts as functional, cell-based. To be noted: Mus musculus. In a few lines:
(§1)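 Murine L1210 leukemia and B16 melanoma cells were grown in RPMI 1640 with 10% fetal calf serum, 2 mM L-glutamine, penicillin/streptomycin and 10 mM HEPES (pH 7.4). Cells were exposed to nine serial drug dilutions in triplicate for about four doubling times (L1210 48 h, B16 96 h), then read by microculture tetrazolium (MTT) assay. IC50 is the concentration halving optical density versus untreated controls, averaged over ≥2 independent experiments.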

Assay [2] relates to Mus musculus. Briefly: Long-term survivors among 7 mice infected with B16 melanoma, scored on day 90 at 320 mg/kg dose on day 1. Type of assay: functional.
In assay [3] the test system is Mus musculus. The experiment in a line: Percent median survival time of mice injected with P388 leukemia, at a intravenous compound dose of 320 mg/kg.
Assay [4] relates to Mus musculus. Briefly: Long-term survivors among 7 mice infected with P388 leukemia, scored on day 60 at 320 mg/kg dose on day 1. It counts as functional. In a few lines:
(§2)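 B6D2F1 mice in groups of 6–7 received 10^6 P388 cells ip on day 0. Dihydrochloride salts dissolved in water were injected iv on day 1 or on days 1, 5 and 9, at three doses and then five. Read-outs were % T/C (median survival treated/control × 100) and long-term survivors on day 60, both at the optimal dose (no toxic death, weight loss <20%).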

A further assay relates to B16. Briefly: Inhibition of murine B16 melanoma cell proliferation measured by the MTT assay. Type of assay: functional, cell-based. To be noted: Mus musculus. In a few lines: as §1
(Tetrazolium dyes change colour on reduction, which living cells bring about.)

Assay [5] has as its system Mus musculus. The experiment in a line: Long-term survivors among 6 mice infected with P388 leukemia, scored on day 60 at 80 mg/kg dose. Type of assay: functional. A digest of the protocol: (§3)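 B6D2F1 mice in groups of 6–7 were inoculated ip on day 0 with 10^6 P388 cells. Dihydrochloride salts were dissolved in water and given iv on day 1 or on days 1, 5 and 9. Doses ranged from a low nontoxic dose to a toxic one. Long-term survivors were counted at day 60.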

In assay [6] the test system is Mus musculus. Briefly: Long-term survivors among 6 mice infected with P388 leukemia, scored on day 60 at 40 mg/kg dose. It counts as functional. In a few lines: as §3
Assay [7] concerns Mus musculus. The experiment in a line: Percent median survival time of mice injected with B16 melanoma, at a intraperitoneal compound dose of 20 mg/kg.
Assay [8] concerns Mus musculus. The experiment in a line: Percent median survival time of mice intraperitoneally injected with P388 leukemia was determined from tested at 80 mg/kg at day1 dose to that of control. Type of assay: functional. Conditions: route intraperitoneal. In a few lines:
(§4)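 P388 leukemia in B6D2F1 mice (groups of 6–7), 10^6 cells inoculated ip on day 0. Dihydrochloride salts were dissolved in water and given iv on day 1 or on days 1, 5, 9. Three doses were tested, then five if active. %T/C = median survival treated/control × 100, reported at the optimal dose (no toxic death, weight loss <20%), from one or two representative experiments.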

In assay [9] the test system is Mus musculus. Briefly: Percent median survival time of mice intraperitoneally injected with P388 leukemia was determined from tested at 40 mg/kg at day1,5,9 dose to that of control. Type of assay: functional. Conditions: route intraperitoneal. In a few lines:
as §4

For assay [10], the system named is Mus musculus. Briefly: Long-term survivors among 7 mice infected with B16 melanoma, scored on day 90 at 20 mg/kg dose on day 1. Type of assay: functional.
For assay [11], the system named is Mus musculus. Briefly: Long-term survivors among 7 mice infected with P388 leukemia, scored on day 90 at 20 mg/kg dose on day 1. Type of assay: functional.
The test system of assay [12] is Mus musculus. The experiment in a line: Percent median survival time of mice injected with P388 leukemia, at a subcutaneous compound dose of 20 mg/kg on day 1, 5, 9. It counts as functional.
Assay [13] deals with Mus musculus. Briefly: Percent median survival time of mice injected with B16 melanoma, at a intraperitoneal compound dose of 10 mg/kg.
Assay [14] has as its system Mus musculus. The experiment in a line: Percent median survival time of mice injected with B16 melanoma at 80 mg/Kg subcutaneous dose; not tested. Type of assay: functional.
The test system of assay [15] is Mus musculus. The experiment in a line: Percent median survival time of mice injected with P388 leukemia at 240 mg/Kg dose; not tested. Type of assay: functional.
The test system of assay [16] is Mus musculus. Briefly: Percent median survival time of mice injected with P388 leukemia at 160 mg/Kg dose; not tested. Type of assay: functional.
The test system of assay [17] is Mus musculus. Briefly: Long-term survivors among 7 mice infected with B16 melanoma, scored on day 90 at 240 mg/kg dose on day 1. It counts as functional.
The subject of assay [18] is Mus musculus. Briefly: Long-term survivors among 7 mice infected with P388 leukemia, scored on day 60 at 240 mg/kg dose on day 1. Type of assay: functional. In a few lines: as §2
Assay [19] deals with Mus musculus. The experiment in a line: Percent median survival time of mice injected with P388 leukemia, at dose of 40 mg/kg on day 1. It counts as functional. A digest of the protocol:
as §4

In assay [20] the test system is Mus musculus. Briefly: Long-term survivors among 21 mice infected with B16 melanoma, scored on day 90 at 5 mg/kg dose.
Assay [21] deals with Mus musculus. The experiment in a line: Percent median survival time of mice injected with B16 melanoma, at a intraperitoneal compound dose of 5 mg/kg.
For assay [22], the system named is Mus musculus. Briefly: Long-term survivors among 12 mice infected with P388 leukemia, scored on day 60 at 20 mg/kg dose on day 1, 5, 9. It counts as functional. A digest of the protocol: as §3
Assay [23] deals with Mus musculus. The experiment in a line: Percent median survival time of mice injected with P388 leukemia, at dose of 20 mg/kg on day 1, 5, 9. Type of assay: functional. A digest of the protocol: as §4
Assay [24] has as its system Mus musculus. Briefly: Long-term survivors among 12 mice infected with P388 leukemia, scored on day 60 at 40 mg/kg dose on day 1. Type of assay: functional. In a few lines:
as §3

Assay [25] deals with Mus musculus. Briefly: Long-term survivors among 12 mice infected with P388 leukemia, scored on day 60 at 20 mg/kg dose on day 1. It counts as functional. A digest of the protocol:
as §3

In assay [26] the test system is Mus musculus. The experiment in a line: Percent median survival time of mice injected with P388 leukemia, at a subcutaneous compound dose of 10 mg/kg. Type of assay: functional.
In assay [27] the test system is Mus musculus. Briefly: Long-term survivors among 12 mice infected with P388 leukemia, scored on day 60 at 10 mg/kg dose on day 1, 5, 9. Type of assay: functional. A digest of the protocol: as §3
In assay [28] the test system is Mus musculus. The experiment in a line: Long-term survivors among 7 mice infected with B16 melanoma, scored on day 90 at 40 mg/kg dose on day 1, 5, 9. Type of assay: functional.
The subject of assay [29] is Mus musculus. The experiment in a line: Percent median survival time of mice injected with P388 leukemia, at a subcutaneous compound dose of 20 mg/kg. It counts as functional.

Molecules are shown by their SMILES.

Turning to `Cc1c2ccnc(C(=O)NCCN(C)C)c2cc2c3cc(OC(=O)CCC(NC(=O)OC(C)(C)C)C(=O)O)ccc3n(C)c12` (configuration not stated), the T/C in the assay with Mus musculus [1] and with Mus musculus [3] was over 614% in each case. Moreover, the IC50 was 89.3 nM in the assay with L1210 and 4 nM in the assay on B16. Also, the LTS in the assay with Mus musculus [2] and in the assay on Mus musculus [4] was 0 throughout.

For `Cc1c2ccnc(C(=O)NCCN(C)C)c2cc2c3cc(OC(=O)N(C)C)ccc3n(C)c12`, the LTS in the assay on Mus musculus [5] and in the assay on Mus musculus [6] was 0 throughout. Besides, the IC50 in the assay on L1210 turned out to be 1850 nM; with B16, 2670 nM. In addition, the values for the T/C in the assay on Mus musculus [7], in the assay with Mus musculus [8] and in the assay on Mus musculus [9] were 161%, 124% and 119%, respectively.

Consider `CCOCCC(=O)Oc1ccc2c(c1)c1cc3c(C(=O)NCCN(C)C)nccc3c(C)c1n2C`, for which the IC50 with L1210 was 5.7 nM; in the assay on B16 it was 3 nM. The LTS in the assay on Mus musculus [10] and in the assay on Mus musculus [11] was 0 in each case. Further, the figures for the T/C in the assay on Mus musculus [12] and in the assay with Mus musculus [13] were 222% and 157%, respectively.

`Cc1c2ccnc(C(=O)NCCN(C)C)c2cc2c3cc(OC(=O)NCCC(=O)O)ccc3n(C)c12`: the T/C stood at 138% in the assay with Mus musculus [14], 109% with Mus musculus [15] and 109% with Mus musculus [16]. Besides, the results for the IC50 with L1210 and in the assay with B16 were 654 nM and 78.7 nM, respectively. Besides, the LTS in the assay on Mus musculus [17] and in the assay on Mus musculus [18] was 0 throughout.

Take `Cc1c2c(C(=O)NCCN(C)C)nccc2c(C)c2c1c1cc(OC(=O)CCCC(=O)O)ccc1n2C`: the T/C with Mus musculus [19] was over 640%; with Mus musculus [21], 202%; in the assay with Mus musculus [23], over 640%. Moreover, the LTS in the assay with Mus musculus [20] was determined as 0; with Mus musculus [22] it was 11; with Mus musculus [24] it was 11. The IC50 was determined as 34 nM in the assay on L1210 and 1.4 nM in the assay on B16.

Consider `Cc1c2ccnc(C(=O)NCCN(C)C)c2cc2c3cc(OC(=O)C4C[C@@H]4c4ccccc4)ccc3n(C)c12` (some centres not stated), for which the IC50 stood at 30.9 nM in the assay with L1210 and 14.1 nM in the assay with B16. For the same compound, the T/C is reported as 129% in the assay with Mus musculus [21], 152% in the assay with Mus musculus [26] and 146% with Mus musculus [29]. For the same compound, the LTS in the assay on Mus musculus [25], with Mus musculus [27] and with Mus musculus [28] was 0 in each case.

The record behind these values is ChEMBL document CHEMBL1132144, “Synthesis of 9-O-substituted derivatives of 9-hydroxy-5, 6-dimethyl-6H-pyrido[4,3-b]carbazole-1-carboxylic acid (2-(dimethylamino)ethyl)amide and their 10- and 11-methyl analogues with improved antitumor activity” (J Med Chem, 1999).
